B1: tRNA (parent)
chain: GUUCCGUUGGCGUAAUGGUAACGCGUCUCCCUCCUAAGGAGAAGACUGCGGGUUCGAGUCCCGUACGGAACG

This sample holds only a part of the variants without activity.

Variants of B1 are the subject of the data set. The data set can be described thus: yeast fitness relative to wild type (ratio to wild type); higher = fitter; tRNA-Arg(CCU), competitive growth, 37 C, YPD. The essentials:
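Variants of the tRNA-Arg(CCU) gene, chemically synthesised with a 3% per-site mutation rate at 69 sites, were placed at the native genomic locus in Saccharomyces cerevisiae. The pooled strains were competed in YPD at 37°C for 24 hours in six parallel replicates. Gene amplicons from the start population and from each end population were read by 100-nucleotide paired-end sequencing. Darwinian fitness relative to wild type came from changes in genotype frequencies; genotypes needed ≥ 100 starting reads, and estimates < 0.5 were set to 0.5.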
On to U8G C24U, for which the yeast fitness was 0.626.
Regarding G38C G44C C46A, the yeast fitness was 0.814.
The same measure for U8A G18A C30A U32A U35G A65C: at most 0.5; for U2C G10C A21G: at most 0.5; for G6A C30G: 0.711.
With A37C G68C the figure was 0.764; with C4A G6C C22U G51C C62A, at most 0.5; with A20G A37G G44A A65U, at most 0.5.
In the case of U19G U35C A43C G52C U54A, the yeast fitness was at most 0.5.
The same measure for C22G G52C C66U G68A: at most 0.5; for A15G C24G C29U: at most 0.5; for C11A C27U: 0.646.
With U2C U16A G67C the figure was 0.644; with U8C U16C C61G A69C, at most 0.5; with G25A C31U G38C G48A, 0.651.
In the case of C5U C22G C24G C31U, the yeast fitness amounted to 0.552.
In the case of U19A C27G A65U, the yeast fitness is at most 0.5.
The same measure for C4A A42U G68C: at most 0.5.
With A14G C31G A57C A65C the figure was at most 0.5.
With C31U G48A C61U A65C the figure was at most 0.5; with C22U A43C A70C, 0.643.
For C31U G50A, the yeast fitness was 0.904.
For the variant A14G A36U G50A C62G, the yeast fitness was at most 0.5.
With A40G G50A the figure was 0.944; with C46A G63C, 0.995.
For the variant G23A G51A C66U, the yeast fitness was at most 0.5.
With C11A A15C C24G C34A the figure was at most 0.5.
As for U3A G51A, the yeast fitness came to 0.765.
Take A43C G67U: the yeast fitness came to 0.849.
The same measure for G41A G63A: 0.893.
C5G C30U C31G: the yeast fitness is 0.79.
For A14G U53G G56A C61U, the yeast fitness was 0.656.
With A42G C49A the figure was 0.782; with C29A C33G A45C, 0.543; with G17A C31G G68A, at most 0.5.
Consider U7C A15G C27U C29U, for which the yeast fitness is at most 0.5.
On to A45G C46G, for which the yeast fitness stood at 0.87.
The same measure for U2A U47A: 0.851.
For the variant G18A C27A, the yeast fitness was determined as 0.726.
The same measure for A14U U26A C55G A65C: at most 0.5.
For the variant A43U G48U, the yeast fitness was 0.77.
With C4G C11U C29U A45U the figure was at most 0.5.
With G44C U54A C61A the figure was 0.561; with G6C C30A A45G C55G A57U C62G, at most 0.5.
In the case of A14G U16A, the yeast fitness was 0.886.
G12C C29A A45U G56A: the yeast fitness is at most 0.5.
With U13A A42U A70G the figure was 0.745; with C5A G38C, 0.732.
With G25A G52U the figure was 0.627.
With U19G C22U C49U C62A the figure was at most 0.5.
As for U2A U54C, the yeast fitness stood at 0.932.
Turning to U7G G12A U13A, the yeast fitness is 0.565.
Turning to C31G C33G U47A, the yeast fitness came out at 0.581.
With C29G C49U G58C the figure was 0.558; with C27G G38C C49G A70G, at most 0.5.
The same measure for C11U U16C U19C: 0.929; for G9A C11A C24U C34A A37U C62A C66A: at most 0.5.
Turning to G17C C22G U26C U47A C66G, the yeast fitness was at most 0.5.
G9A A37C A45U: the yeast fitness is at most 0.5.
With A21C C33U C61A G68C the figure was at most 0.5.
For the variant G48C U53G, the yeast fitness amounted to 0.635.
Regarding G17A C33G A36G G63A, the yeast fitness is at most 0.5.
With C24U A45C C49G A69C the figure was at most 0.5; with C29A A36U A40U C55U G56A U59C, at most 0.5; with C27G C30U G52C, 0.507.
Consider A15G G58A G63A G68C, for which the yeast fitness was at most 0.5.
The same measure for A21U A57U: 0.61; for G12A C24U C49G G56C G58A: at most 0.5; for U3A G9C: 0.567.
On to U2A G9A C11U G51C C55U A69C A70U, for which the yeast fitness was at most 0.5.
A15G G17A C33U G39C C55A G67C: the yeast fitness turned out to be 0.66.
C11U G50A A70U: the yeast fitness stood at 0.702.
With G17C G51A G63C A69U the figure was at most 0.5; with C5G A45G, 0.984.
For the variant U13C C24G C49G, the yeast fitness is at most 0.5.
With C5G A14C G18A A43G A45C C46U A69C the figure was at most 0.5; with C49U G51C A69C, at most 0.5; with A14C A20G G23A C29U U35C C55G, at most 0.5.
With G48A C55U G63A the figure was 0.706; with A42C G52C A69C, 0.607.
For the variant C27A C29G, the yeast fitness turned out to be 0.702.
For U7G C33U A42C A43C C49U A69U, the yeast fitness was at most 0.5.
With C11U C27U C31A U35C C55G C62U C66U A70C the figure was at most 0.5.
With U32C A45U C46G A69C, the yeast fitness was at most 0.5.
The same measure for U32A: 0.742; for C31G G41A G52C A65U G67C: at most 0.5; for A14G U26C G48A: 0.661.
Turning to G9C U13A G25A A40C A57C C61U G67A, the yeast fitness was at most 0.5.
In the case of C29U C30A A37U A57C, the yeast fitness is at most 0.5.
The same measure for G48A A57U: 0.649; for C29G C49G G63C: at most 0.5; for U8C G10C A42G A43G C55U: 0.724.
For the variant G6C U19G A43U G58C C66A, the yeast fitness was at most 0.5.
C5A G17C A43U U59A: the yeast fitness came to 0.609.
The same measure for C11A U59A: 0.629.
Regarding C4G G38A C55U C60G, the yeast fitness was at most 0.5.
With A21G C24G C31A G44A the figure was 0.571; with U3C C31A A42G A43G G68C, at most 0.5.
The same measure for U19G A57G: 0.611.
Consider C5G C30U C31G C46U, for which the yeast fitness was at most 0.5.
With A40G C55U G56A U64G A69U the figure was at most 0.5.
The same measure for U2C A40G U54A: at most 0.5.
The same measure for C27U U28C C62U: 0.625; for U28A C29G C31U A69U: at most 0.5.
C5U A14G C24U U28C: the yeast fitness is at most 0.5.
With U16C C22U A37U C49A C62U the figure was 0.6; with G9C U16G A70U, at most 0.5; with A15U A37G C66G, at most 0.5.
The same measure for U8A C34G A37U A42U A57G: at most 0.5; for C5U A14U G17C C33U G52C G63A: at most 0.5.
Consider U16A A37U G56A C62A A69G, for which the yeast fitness was at most 0.5.
With G6A A14C A42U G56A G63C the figure was 0.511.
In the case of G17A C55U C62U, the yeast fitness is at most 0.5.
A20U C29G C49G G63C: the yeast fitness worked out at 0.543.
With C30U A70C the figure was 0.869; with A36U A45U U53A C62A, at most 0.5.
The same measure for C22A A43G: 0.809; for U32C C46G G52C G68C: at most 0.5; for C4A U32C: 0.912.
The same measure for C34A A42U A45G: at most 0.5; for C29U G67U A69U: at most 0.5.
Turning to G39A A45C A65U C66U, the yeast fitness was at most 0.5.
The same measure for U8C C24A C46G G63A: 0.597; for G12A C29U G56C: at most 0.5; for C22A G58A: 0.866.
The same measure for C4U A20G: 0.979.
With C60A A70C the figure was 0.621.
Regarding U7C A65U A69C, the yeast fitness was found to be 0.532.
With G38C G41C C66U the figure was at most 0.5; with U3G U13A U16A, 0.65; with U8A A21G A36G, 0.65.
Consider U7A G9A C24A, for which the yeast fitness is at most 0.5.
A21G A40G A42C U53A U54C: the yeast fitness is at most 0.5.
The same measure for C30U C61U G63A A65G: at most 0.5.
On to C5G G38A, for which the yeast fitness was determined as 0.729.
A15C C22A G25C U28A A36U A70G: the yeast fitness was at most 0.5.
With U8A A20U C34U A45C the figure was 0.567.
The same measure for C24U C29U G51U: at most 0.5; for G9C U16C: 0.731.
As for A14C C34U G39C C55U G56C, the yeast fitness was at most 0.5.
On to U3A C27U, for which the yeast fitness turned out to be 0.853.
The same measure for C4G A40U: 0.754; for U2A U64C: 0.938; for C11A C33U C62U A69C: at most 0.5.
Regarding C11A A36C A42G C49A, the yeast fitness is at most 0.5.
With C27G C31U C49G U59A the figure was at most 0.5; with G41C G52C A69C, at most 0.5.
The same measure for U8C G10C C46U C66U: at most 0.5.
The same measure for C5U C11A U13C C24G C30G C46U: 0.629; for C4A C11U C29G C34A G39C: at most 0.5.
With U8G G52A G67C, the yeast fitness amounted to 0.521.
The same measure for G23A G52C: 0.564.
In the case of A14U U26A C33A G63A, the yeast fitness is at most 0.5.
As to G9C A42U C62G, the yeast fitness was at most 0.5.
The same measure for U16C C46G C55G C60G: 0.615; for A15U C22U U54C: 0.754; for C4U C27U: 1.02.
With U28C G56C the figure was 0.53; with A43U G67A, 0.79.
As for C11U C30A G51A G67A, the yeast fitness was at most 0.5.
With A43C G48A A57C G68U the figure was 0.701; with C5G C24A A42U A57C U64A, at most 0.5; with U8C G41C A69U, 0.637.
The same measure for A20G U35G A65U: at most 0.5; for C4G G51C U54A: at most 0.5.
The same measure for C5U G52A C66U: 0.584; for G56C G67C: 0.696.

The record behind these values is the RNAGym collection of RNA variant scans (doi:10.1126/science.aae0568).
